The values that follow come from the RNAGym collection of RNA variant scans (doi:10.1126/science.aae0568).

This sample holds only a part of the variants without activity. Where only a bound is given, the exact number is not on record here.

B1: tRNA (parent)
chain: GUUCCGUUGGCGUAAUGGUAACGCGUCUCCCUCCUAAGGAGAAGACUGCGGGUUCGAGUCCCGUACGGAACG

The data set covers variants of B1. The data set is described as follows: yeast fitness relative to wild type (ratio to wild type); higher = fitter; tRNA-Arg(CCU), competitive growth, 37 C, YPD. In outline:
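Variants of the tRNA-Arg(CCU) gene were chemically synthesised with a 3% per-site mutation rate across 69 sites and placed at the native genomic locus in Saccharomyces cerevisiae. Six parallel replicates of the pooled strains were competed in YPD at 37°C for 24 hours, and gene amplicons from the start and end populations were read by 100-nucleotide paired-end sequencing. Darwinian fitness relative to wild type was derived from changes in genotype frequencies. Genotypes required ≥ 100 starting reads, and estimates < 0.5 were set to 0.5.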
With GUUCCGUUGGCGUAAUGGUAACGCGUCACCCUCCUAAGGAGACGACUGCGGGUUCGCGUCCCGUACGGAACG [U28A A43C A57C], the yeast fitness was 0.608. The result for GUUCCGUUGGCGUAAUGGUAACGCGUCACCCUCCUAAGGAGGAGACUGCGGGUUCGGGUCCCGUACGGAACG [U28A A42G A57G] reads no more than 0.5; that for GUUCCGUUGGCGUAAUGGUAACGCGUCACCCUCCUAAGGAGAAGACUGCGGGUUCGAGUCCCGUACGGAUCG [U28A A70U], 0.738; that for GUUCCGUUGGCGUAAUGGUAACGCGUCACCCUCCUAAGGAGAAGACUGCGGGUUCGGGUCCCGUACGGAACG [U28A A57G], 0.688. The result for GUUCCGUUGGCGUAAUGGUAACGCGUUUCCCUCCUAAGGAGAAGACUGCGGGUUCGAGUCCCGCAAGGAACG [C27U U64C C66A] reads no more than 0.5; that for GUUCCGUUGGCGUAAUGGUAACGCGUCACCCUCCUAUGGAGAAGACUGCGGGUUCGAGUCCCGUACGGAACG [U28A A37U], 0.73; that for GUUCCGUUGGCGUAAUGGUAACGCGUCACCCUCCUAAGGCGAAGACUGCGGGUUCGAGUCCCGUACGGAACG [U28A A40C], 0.961. GUUCCGUUGGCGUAAUGGUAACGCGUCACCCUCCUAGGGACAAGACUGCGGGUUCGAGUCCCGUACGGAACG [U28A A37G G41C]: the yeast fitness is no more than 0.5. In the case of GUUCCGUUGGCGUAAUGGUAACGCGUCACCCUCCUAAGGGGAAGACUGCGCGUACGACUCCCGUACGGAACG [U28A A40G G51C U54A G58C] it was 0.582; in that of GUUCCGUUGGCGUAAUGGUAACGCGUCACCCUCCUGAGGAGAAGACUGCGGGUUCGAGUCCCGUAGGGAACG [U28A A36G C66G], no more than 0.5. With GUUCCGUUGGCGUAAUGGUAACGCGUCACCCUCCUAAGGAGAAGACUGCGGGUUCGAGUCCCGUCCGGAACG [U28A A65C], the yeast fitness was 0.675. The result for GUUCCGUUGGCGUAAUGGUAACGCGUCACCCUCCUAAGGGGAUGACUGCGGGUUCGAGUCCCGUUUGGAACG [U28A A40G A43U A65U C66U] reads no more than 0.5; that for GUUCCGUUGGCGUAAUGGUAACGCGUCACCCUCCUGAGGAGAAGACUGCGGGUUCGAGUCCCGUACGGAACG [U28A A36G], 0.73; that for GUUCCGUUGGCGUAAUGGUAACGCGUCACCCUCCUUAGGAGAAGACUGCGGGUUCGAGUCCCGUACGGAACG [U28A A36U], 0.564. In the case of GUUCCGUUGGCGUAAUGGUAACGCGUCACCCUCCUAAGGAGAAGCGUGCGGGUUCGAGUCCCGUACAGAACG [U28A A45C C46G G67A] it was 0.532; in that of GUUCCGUUGGCGUAAUGGUAACGCGUCACCCUCCUAAGGAGAAGCCUGAAGGUUCGAGUCCCGUACGGAACG [U28A A45C C49A G50A], no more than 0.5. In the case of GUUCCGUUGGCGUAAUGGUAACGCGUCACCCUCCUAAGGGGAAGACUGCGCGUACGACUCCCGUAUGGAACG [U28A A40G G51C U54A G58C C66U] it was no more than 0.5; in that of GUUCCGUUGGCGUAAUGGUAACGCGUCACCCUCCUAAGGAGAAGACUGCGGGUUCGAGUCCCGUACGGAACG [U28A], 0.892; in that of GUUCCGUUGGCGUAAUGGUAACGCGUCACCCUCCUAAGGCGAAGACUGCGGGUUCGAGUCCCGUAUGGAACG [U28A A40C C66U], 0.658. As for GUUCCGUUGGCGUAAUGGUAACGCGUCACCCUCCUGGGGAGAAGACUGCGGGUUCGAGUCCCGUACGGAACG [U28A A36G A37G], the yeast fitness was no more than 0.5.

Regarding GUUCCGUUGGCGUAAUGGUAACGCGUCACCCUCCUAAGGUGAAGACUGCGGGUUCGAGUCCAGUACGGAACG [U28A A40U C62A], the yeast fitness is 0.943. Consider GUUCCGUUGGCGUAAUGGUAACGCGUCACCCUCCUAAGGAGAAGGCUGCGGGUUCGAGUCCCGUAUGGAACG [U28A A45G C66U], for which the yeast fitness is 0.538. The result for GUUCCGUUGGCGUAAUGGUAACGCGUCACCCUCCUAAGGAGAAGACUGCGGGUUCGGGUACCGUACGGAACG [U28A A57G C60A] reads 0.569; that for GUUCCGUUGGCGUAAUGGUAACGCGUCACCCUCCUCAGGAGAAGGCUGCGGGUUCGAGUCCCGUACGGAACG [U28A A36C A45G], no more than 0.5. In the case of GUUCCGUUGGCGUAAUGGUAACGCGUCACCCUCCUAAGGAGAAGACUGCGGGUUCGCGUCCCGUAGGGAACG [U28A A57C C66G] it was no more than 0.5; in that of GUUCCGUUGGCGUAAUGGUAACGCGUCACCCUCCUAAGGAGAUGACUGCGGGAUCGAGUCCCGUACGGAACG [U28A A43U U53A], no more than 0.5.

Regarding GUUCCGUUGGCGUAAUGGUAACGCGUUUCCCUCCUAAGGAGAAGACUGCGGGUUCGAGGCCCGUACGCAACG [C27U U59G G68C], the yeast fitness is 0.539. The result for GUUCCGUUGGCGUAAUGGUAACGCGUCACCCUCCUGAGGAGAAGACUGCGGGUUCGUGUCCCGUACGGUACG [U28A A36G A57U A69U] reads no more than 0.5.

Take GUUCCGUUGGCGUAAUGGUAACGCGUCACCCUCCUAAGGAGAAGCCUGCGGGUUCGAGUCCCGUACGGAACG [U28A A45C]: the yeast fitness worked out at 0.79. In the case of GUUCCGUUGGCGUAAUGGUAACGCGUCACCCUCCUAAGGAGCAGACUGGGGGUUCGAGUCCUGUACGGAACG [U28A A42C C49G C62U] it was 0.585. In the case of GUUCCGUUGGCGUAAUGGUAACGCGUCACCCUCCUUAGGAGAAGACUGCGGAUUCGAGUCCCGUACGGAACG [U28A A36U G52A] it was 0.777. For GUUCCGUUGGCGUAAUGGUAACGCGUCACCCUCCUAAGGAGACGACUACGGGUUCGAGUCCCGUACGGACCG [U28A A43C G48A A70C], the yeast fitness was 0.577.

For GUUCCGUUGGCGUAAUGGUAACGCGUCACCCUCCUGAGGAGAAGACUGCGGCUUCGAGUCCCGUACGGAACG [U28A A36G G52C], the yeast fitness was no more than 0.5. In the case of GUUCCGUUGGCGUAAUGGUAACGCGUUUCCCUCCUAAGGAGAAGACUGCGGGUUCGAGCCCCGUACGGUACG [C27U U59C A69U] it was 0.795. The result for GUUCCGUUGGCGUAAUGGUAACGCGUCACCCUCCUAAGGAGAAGCCUGCGGGUUCGAGUCCCGUCCGGAACG [U28A A45C A65C] reads no more than 0.5. In the case of GUUCCGUUGGCGUAAUGGUAACGCGUCACCCUCCUAAGGUGAAGACUGCGGGUUCGAGUCCCGUACGGUACG [U28A A40U A69U] it was 0.769.

As to GUUCCGUUGGCGUAAUGGUAACGCGUCACCCUCCUAAGGUGAAGACUGUGGGUUCGAGUACCAUACGGAACG [U28A A40U C49U C60A G63A], the yeast fitness is no more than 0.5. In the case of GUUCCGUUGGCGUAAUGGUAACGCGUCACCCUCCUUAGGAGAAGACUCCGGGUUCGAGUCCCGUACGGAACG [U28A A36U G48C] it was no more than 0.5.
